# Calls of active or inactive are those of the source.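 The calls were made as follows, unless noted: active = viability at or below 30% in both replicate assays; inconclusive = viability at or below 30% in just one of the two assays; inactive = the rest.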
# How the values were obtained:
# [1] = reduced viability of SK-BR-3 breast cancer cells – cell-based, 24 h, human, pilot screen (AID 572;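 active = viability at or below 10% of carrier control in both of two separate runs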;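 also: compound exposure lasted between 18 and 24 h rather than exactly 24 h; 100% = carrier-treated control wells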); conditions: SK-BR-3 viability, CellTiter-Glo luminescence, at 10 µM, stronger effect = lower value
# [2] = HUVEC growth inhibition – cell-based, human, primary screen (AID 575); conditions: HUVEC proliferation, CellTiter-Glo luminescence, 72 h; at 10 µM; stronger effect = lower value;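 also: 100% = median of untreated cell wells with 0.1% DMSO on each plate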
# Summary of the method: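 Assay system: primary human umbilical vein endothelial cells / Buffer or medium: endothelial basal medium with 2% FBS plus growth supplements / Compound dosing: one dose, 10 µM final, 0.1% DMSO / Timing: 72 h treatment at 37 °C / Signal: CTG luminescence / Benchmarks: 32 DMSO-only cell-control wells (high), 32 MePR drug-control wells (low) per plate / Plate: collagen-coated 384-well format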
# [3] = H69AR cell proliferation blockers – human, duplicate replicates, primary screen (AID 580;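 active = viability at or under a set limit in both replicates, limit being median viability minus 3 SD, cut at about 48% in these data, passing the limit was not always enough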;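 also: 100% = mean luminescence of untreated wells and 0% = no signal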); conditions: H69AR lung tumor cells viability, ATP luminescence, 72 h; at 10 µM; stronger effect = lower value
# [4] = MRP1 drug-resistance reversers in H69AR cells – cell-based, doxorubicin co-treatment, pilot screen (AID 601;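 active = viability loss from added drug above about 55%, and viability with drug at most 40%, in both replicates, limit read from the data, passing the limit was not always enough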); conditions: CellTiter-Glo, 72 h, at 10 µM; for differential viability (reversal): stronger effect = higher value
# [5] = yeast transport mutant growth inhibition pilot in 384-well plates, post-Golgi transport modulator project (AID 636; in the data active = inhibition above about 31%); conditions: absorbance 615 nm, about 18 h, stronger effect = higher value
# [6] = growth suppression of yeast trafficking mutant, preliminary HTS, modulators of trafficking downstream of Golgi apparatus project, 1536-format plate, OD 615 nm (AID 637; in the data active = inhibition above about 30%); conditions: yeast transport mutant growth, absorbance 615 nm, 18 h; stronger effect = higher value
# [7] = H69AR cells + 2 uM doxorubicin, measured here: viability with 2 uM doxorubicin, stronger effect = lower value
# [8] = H69AR cells, compound alone cytotoxicity
SMILES,viability [1],viability [2],viability [3],differential viability (reversal) ([4]; H69AR cells + 2 uM doxorubicin),"viability [4, 7] [%]","viability [4, 8] [%]",inhibition [5],inhibition [6]
C=CCN1C(=O)CS/C1=C(\C#N)S(=O)(=O)c1ccc(C)cc1,114% (inactive),96.2% (inactive),85.5% (inactive),-2.67% (inactive),88.2,85.5,-5.62% (inactive),-1.45% (inactive)
Cc1[nH]nc2c1C(=O)CCC2,105% (inactive),117% (inactive),101% (inactive),4.79% (inactive),96.3,101,0.68% (inactive),-0.18% (inactive)
CCCCn1cnc2c1c(=O)n(C)c(=O)n2C,77% (inactive),100% (inactive),100% (inactive),11.1% (inactive),89,100,3.24% (inactive),0.18% (inactive)
CC(C)C[C@H](NC(=O)Nc1cccc(C(F)(F)F)c1)C(=O)O,115% (inactive),98.1% (inactive),106% (inactive),14.6% (inactive),91.8,106,-4.25% (inactive),-0.81% (inactive)
CC(C)C12CN3CC(C(C)C)(CN(C1)C3c1ccc3c(c1)OCO3)C2=O (stereo not drawn),117% (inactive),91.8% (inactive),85.5% (inactive),-0.655% (inactive),86.2,85.5,-1.6% (inactive),0.18% (inactive)
COc1ccc(CNc2nc3nc(C)c(Cl)c(C)n3n2)cc1OC,97% (inactive),104% (inactive),92.6% (inactive),3.22% (inactive),89.4,92.6,-6.35% (inactive),-6.73% (inactive)
COc1ccc(C)cc1C(=O)CCC(=O)Nc1ccccc1N1CCOCC1,90% (inactive),54% (inactive),1.36% (active),-1.5% (inactive),2.85,1.36,-6.27% (inactive),1.31% (inactive)
COc1ccc(CN(C2CCCC2)S(=O)(=O)c2ccc(-n3cnnn3)cc2)cc1OC,71% (inactive),80.5% (inactive),81.6% (inactive),-14% (inactive),95.6,81.6,-7.12% (inactive),0.81% (inactive)
Cc1ccccc1-n1nc(C)c2cc(C(=O)NCc3cccnc3)sc21,126% (inactive),74.1% (inactive),70.3% (inactive),10.8% (inactive),59.4,70.3,-1.95% (inactive),9.51% (inactive)
CC(C)(C)NS(=O)(=O)c1ccc(CCC(=O)O)cc1,100% (inactive),105% (inactive),94.8% (inactive),-5.2% (inactive),100,94.8,-3.42% (inactive),-1.45% (inactive)
CCCC1c2ccc(C)n2CCN1C(=O)Nc1ccccc1Cl (stereo not drawn),92% (inactive),92.2% (inactive),93.5% (inactive),6.95% (inactive),86.6,93.5,2.73% (inactive),8.2% (inactive)
N#Cc1ccc(CSc2nnc(-c3ccccn3)n2-c2ccccc2)cc1,62% (inactive),93.5% (inactive),95.1% (inactive),6.06% (inactive),89.1,95.1,-7.67% (inactive),-1.09% (inactive)
Cc1oc2cc3c(C(=O)OCCN(C)C)c(C)oc3cc2c1C(=O)OCCN(C)C,92.5% (inactive),72.2% (inactive),90.4% (inactive),-16.8% (inactive),107,90.4,-3.95% (inactive),-10% (inactive)
CCC[C@@H]1C[C@@H](C(=O)N[C@H]([C@@H](C)O)[C@H]2O[C@H](SC)[C@H](O)[C@@H](O)C2O)N(C)C1 (stereo partly drawn),128% (inactive),94.7% (inactive),89.7% (inactive),9.67% (inactive),80,89.7,0.52% (inactive),15.7% (inactive)
CCCCNC(=O)CSc1nc2ccc(N3CCOCC3)cc2c(=O)n1CCc1ccccc1,95.5% (inactive),70.1% (inactive),69.3% (inactive),18.1% (inactive),51.3,69.3,-7.16% (inactive),4.13% (inactive)
Cc1cc(C(C)(C)C)c(O)c(C)c1CC1=NCCN1,95% (inactive),93.4% (inactive),92.5% (inactive),2.26% (inactive),90.3,92.5,-9.04% (inactive),-3.23% (inactive)
CC(=O)c1ccccc1NS(=O)(=O)c1c(C)nn(-c2ccccc2)c1C,99% (inactive),77.6% (inactive),88.3% (inactive),-5% (inactive),93.3,88.3,-3.11% (inactive),-4.55% (inactive)
CC(OC(=O)c1ccco1)C(=O)NCc1cccs1 (stereo not drawn),119% (inactive),90.3% (inactive),97.4% (inactive),-5.53% (inactive),103,97.4,-4.25% (inactive),-4.55% (inactive)

SMILES,viability [1],viability [2],viability [3],differential viability (reversal) ([4]; H69AR cells + 2 uM doxorubicin),"viability [4, 7] [%]","viability [4, 8] [%]",inhibition [5],inhibition [6]
O=C(Nc1ccc2oc(=O)ccc2c1)c1cccnc1,111% (inactive),107% (inactive),98.9% (inactive),14.6% (inactive),84.2,98.9,-4.38% (inactive),-0.18% (inactive)
O=[N+]([O-])c1cccc2cn[nH]c12,113% (inactive),88.6% (inactive),99.5% (inactive),9.56% (inactive),90,99.5,-0.91% (inactive),1.17% (inactive)
CC(C)(C)C1=Nn2c(nnc2-c2n[nH]c3c2CCC3)SC1,87% (inactive),97.3% (inactive),85.9% (inactive),-4.71% (inactive),90.6,85.9,-7.26% (inactive),4.68% (inactive)
COCCOC(=O)C1=C(C)NC(C)=C(C(=O)OC(C)C)C1c1cccc([N+](=O)[O-])c1 (stereo not drawn),89% (inactive),65.2% (inactive),77.4% (inactive),-19% (inactive),96.4,77.4,1.56% (inactive),16.2% (inactive)
CCC(=O)Nc1cc(Cl)ccc1N1CCN(C(=O)CC)CC1,70% (inactive),92.6% (inactive),88.5% (inactive),3.43% (inactive),85,88.5,-4.66% (inactive),0.73% (inactive)
CSCCC(NC(=O)CCN1C(=O)c2ccccc2C1=O)C(=O)O (stereo not drawn),85% (inactive),101% (inactive),98.5% (inactive),13.8% (inactive),84.7,98.5,-3.01% (inactive),6.73% (inactive)
O=C1c2ccccc2NC(c2cccc(F)c2)N1Cc1ccco1 (stereo not drawn),53% (inactive),103% (inactive),92% (inactive),4.72% (inactive),87.3,92,-6.85% (inactive),-1.64% (inactive)
Cc1ccc(-n2nc3cc(Cl)c(NC(=O)c4ccco4)cc3n2)cc1,116% (inactive),92.6% (inactive),42.7% (active),-5.97% (inactive),48.7,42.7,-7.53% (inactive),2.7% (inactive)
Cc1ccc(CN2CCN(C(=O)C3CCC3)CC2)cc1,88% (inactive),102% (inactive),97% (inactive),4.13% (inactive),92.9,97,-8.49% (inactive),2.36% (inactive)
CC1(C)S[C@@H]2[C@H](NC(=O)C(C(=O)O)c3ccccc3)C(=O)N2[C@H]1C(=O)O (stereo partly drawn),87% (inactive),73.9% (inactive),107% (inactive),3.92% (inactive),103,107,-1.43% (inactive),-2.67% (inactive)
C=CCSc1nnc(-c2ccc(Cl)cc2Cl)o1,96% (inactive),107% (inactive),87.9% (inactive),19.9% (inactive),67.9,87.9,-5.47% (inactive),0.73% (inactive)
COc1ccc(-c2nnn(CC(=O)c3ccc4c(c3)OCCO4)n2)cc1OC,92% (inactive),73.8% (inactive),81.5% (inactive),7.78% (inactive),73.7,81.5,-7.26% (inactive),0% (inactive)
COc1cc(C(=O)Nc2cc(C)ccn2)cc(OC)c1OC,90% (inactive),89.5% (inactive),97.5% (inactive),17.6% (inactive),79.9,97.5,0.55% (inactive),-6.13% (inactive)
CCCCOC(=O)Nc1nccs1,101% (inactive),107% (inactive),103% (inactive),1.28% (inactive),101,103,-5.33% (inactive),-3.27% (inactive)
COc1cc([C@@H]2[C@H]3CN(C)CC=C3C(C#N)=C(N)C2(C#N)C#N)cc2c1OCO2,101% (inactive),93.1% (inactive),89.8% (inactive),-5.09% (inactive),94.8,89.8,-2.19% (inactive),0.18% (inactive)
O=C(Nc1ccon1)c1cc(-c2ccccc2)nc2ccccc12,91% (inactive),104% (inactive),96.2% (inactive),-3.19% (inactive),99.4,96.2,-5.95% (inactive),-3.27% (inactive)
Cn1c(NC(=O)c2cccc(Cn3cc(Cl)cn3)c2)nc2ccccc21,83% (inactive),72.4% (inactive),68.9% (inactive),0.885% (inactive),68,68.9,-4.93% (inactive),-2.79% (inactive)
COCCCNC(=O)CCCn1c(=O)c2ccccc2n(CC(=O)Nc2c(C)cccc2C)c1=O,99% (inactive),97.6% (inactive),93.1% (inactive),4.87% (inactive),88.2,93.1,-1.69% (inactive),-1.31% (inactive)

# Source: PubChem BioAssay
